Screening data (PubChem)
D1 allo mod: D1 CRE-luciferase signal change, two-sided – cell-based, HEK293 D1, dopamine EC30, D1 allosteric modulator project, primary screen. D(1A) dopamine receptor (Homo sapiens), P21728. 58,000 compounds, 5.9% hits. B-score at 10 µM. dopamine EC30 potentiation; actives deviate in either direction;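 active = luminescence count or its row- and column-corrected plate score outside the 99.7% band of the plate's sample wells, on either side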
mHtt clearance: clearance of mutant huntingtin inclusions, primary screen, imaging, HeLa Exon1htt(103Q)mCFP, confocal imaging | inhibition, % at 1.5 µM | 47,000 compounds, 0.42% hits | aggregate imaging; zero = plate's median compound well | AID 853, 2007;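 active = inhibition of aggregate fluorescence above about 70%, also judged a hit by eye on the cell image, limit read from the data, passing the limit was not always enough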;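 also: cells exposed to compound for three days before fixation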
M1 agonist: M1 muscarinic receptor agonists, primary screen, CHO-M1 cells, Fluo-4 calcium, agonist mode | Muscarinic acetylcholine receptor M1 | Fluo-4 calcium fluorescence; hits give high values | B-score at 10 µM | 64,000 compounds, 3% hits;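 active = fluorescence rise, raw or as B-score row- and column-corrected plate score, outside the 99.7% band of its plate's samples, either direction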
SF1 activator: activators of human SF-1, primary screen, cell-based, CHO-K1, Gal4-SF-1 LBD, luciferase luminescence. Steroidogenic factor 1 (Homo sapiens), Q13285. CHO-K1 Gal4-SF-1 LBD luciferase reporter; % increase over DMSO SF-1-specific signal. activation, % at 10 µM. 65,000 compounds, 1.9% hits. AID 522, 2006;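 active = activation above the mean activation of all tested compounds plus 3 SD, cut at about 50% in these data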
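System: CHO-K1 cells with Gal4–hSF-1 LBD chimera plus Gal4-driven luciferase; quantity: 4,000 CHO-K1 cells per well; compound: one dose, 10 µM compound, 1% DMSO; times: 20 h compound treatment, 37 °C; measured by: SteadyLite luciferase luminescence; read-out: percent activation versus DMSO; benchmarks: DMSO and mock-transfected background; replicates: one test per compound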
RORA act: activators of orphan receptor RORA, primary screen, cell-based, luminescence | Nuclear receptor ROR-alpha (Homo sapiens), P35398 | CHO-K1 Gal4-RORA LBD luciferase reporter; percent increase over mock-subtracted basal signal | activation, % at 10 µM | 65,000 compounds, 1.5% hits | AID 560, 2006;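 active = activation above the mean of all tested compounds plus 3 SD, cut at about 49% in these data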
Target sequence (P35398 whole entry, looked up, the tested form may be a part): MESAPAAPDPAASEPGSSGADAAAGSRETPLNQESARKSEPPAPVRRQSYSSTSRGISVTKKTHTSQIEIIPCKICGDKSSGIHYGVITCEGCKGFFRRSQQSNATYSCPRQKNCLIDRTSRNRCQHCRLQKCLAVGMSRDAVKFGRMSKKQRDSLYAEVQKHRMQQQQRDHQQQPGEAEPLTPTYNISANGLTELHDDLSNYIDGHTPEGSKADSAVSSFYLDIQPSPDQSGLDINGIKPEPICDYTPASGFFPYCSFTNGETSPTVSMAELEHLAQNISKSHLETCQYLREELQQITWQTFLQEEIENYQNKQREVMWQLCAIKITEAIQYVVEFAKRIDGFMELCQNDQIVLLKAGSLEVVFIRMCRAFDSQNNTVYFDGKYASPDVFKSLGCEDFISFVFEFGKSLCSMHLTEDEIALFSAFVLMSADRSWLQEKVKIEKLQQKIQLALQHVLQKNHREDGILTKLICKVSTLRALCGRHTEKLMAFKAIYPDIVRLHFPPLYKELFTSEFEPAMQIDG
M1 antagonist: antagonists of rat M1 muscarinic receptor; AID 628, 2007; CHO-M1 cells, Fluo-4 calcium, ACh EC80 antagonist mode; hits give low values; Muscarinic acetylcholine receptor M1 (Rattus norvegicus), P08482; B-score at 10 µM; 64,000 compounds, 3.4% hits;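 active = calcium fluorescence response, raw or row-and-column corrected B-score, differing from the plate sample mean either way at a set confidence level, mostly lower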
M1 antag confirm: rat M1 muscarinic receptor antagonists, confirmation, CHO cells, Fluo-4 calcium, duplicate. calcium response (max-min fluorescence) at 10 µM. ACh EC80 antagonism; hits give low values. 1,700 compounds, 43% hits. shares compounds with M1 antagonist;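 active = calcium response below the same-plate mean of wells given acetylcholine alone at its 80%-effect dose, minus 3 SD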
mGluR4 antag: human mGluR4 response to M1 antagonist hits, M1 allosteric modulator project, cell-based, antagonist mode, secondary assay 1; fluorescence response (max-min) at 10 µM; shares compounds with M1 antagonist; 1,700 compounds, 0.9% hits; CHO-mGluR4 calcium flux, Fluo-4 fluorescence, glutamate EC80; hits give low values;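 active = fluorescence response below the plate's average for near-maximal glutamate wells, less 3 SD of those wells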;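 also: raw unnormalized fluorescence span taken in the window right after glutamate addition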
Of the large screens only hits and unclear results are named; the others gave an inactive call (follow-up assays come after a bar, where shown). In the library only some 11% were active in any assay of this set; here they are far more common.

O=C(Nc1cccc(Cl)c1)NC1CCCCC1	SF1 activator 59, RORA act 54, M1 antagonist -2.2 | M1 antag confirm inactive | mGluR4 antag inactive
COC(=O)c1sc(N)c(C(=O)OC)c1COC(=O)C1CC(=O)N(Cc2ccco2)C1 (configuration not stated)	none
Cc1ccc2nsnc2c1S(=O)(=O)NCc1cccnc1	none (no result: M1 agonist, M1 antagonist)
Cc1cc(C)n2c(SCC(=O)NCc3ccco3)nnc2n1	none (no result: mHtt clearance)
CC(C)n1c(-c2ccco2)csc1=Nc1cccnc1	M1 antagonist -3.3 (no result: mHtt clearance) | M1 antag confirm 471 | mGluR4 antag inactive
C/C(=C\c1ccco1)C1C(C#N)=C(N)OC2=C1C(=O)CC(C)(C)C2 (configuration not stated)	none (no result: mHtt clearance)
CC1CCN(CCCNC(=O)c2coc3nc4ccccc4nc23)CC1	M1 antagonist -4.8 (no result: mHtt clearance) | M1 antag confirm 390 | mGluR4 antag inactive
Cc1ccc(-c2nn3c(-c4ccco4)nnc3c3ccccc23)cc1S(=O)(=O)N1CCOCC1	none (no result: mHtt clearance)
COc1ccccc1-n1c(=O)[nH]c2c(C(N)=O)nc(C3CCCCC3)nc21	none (no result: mHtt clearance)
CC1CCCN(CCCNC(=O)c2coc3nc4ccccc4nc23)C1 (configuration not stated)	M1 antagonist -1.8 | M1 antag confirm 365 | mGluR4 antag inactive
CCCCn1c(=O)[nH]c2ccccc21	M1 antagonist -2.4 | M1 antag confirm inactive | mGluR4 antag inactive
Cc1cc(C)n(S(=O)(=O)c2ccc(C(C)(C)C)cc2)n1	M1 antagonist -8.7 | M1 antag confirm 20 | mGluR4 antag inactive
CCOC(=O)c1cnc2scnn2c1=O	none
COc1ccc(-c2nn3c(C4CCCCC4)nnc3s2)cc1OC	none (no result: D1 allo mod)
N#Cc1c(N)c(C#N)c(-c2ccc3c(c2)OCO3)c2c1CCCC2	none (no result: mHtt clearance)
CC(C)C(NS(=O)(=O)c1ccc2c(c1)OCCO2)C(=O)NCCc1ccccn1 (configuration not stated)	none (no result: mHtt clearance)
CC(C)CC(=O)N1CCN(C(=O)c2cccc(F)c2)CC1	M1 antagonist -2.2 | M1 antag confirm inactive | mGluR4 antag inactive
c1ccc(Cn2nnnc2C(c2ccccc2)N2CCN(c3nc4ccccc4s3)CC2)cc1 (configuration not stated)	M1 antagonist -2.1 (no result: D1 allo mod, mHtt clearance) | M1 antag confirm inactive | mGluR4 antag inactive
CCC(C)N(CCNC(=O)CC1Oc2ccc(C)cc2NC1=O)C1CCCCC1 (configuration not stated)	M1 antagonist -8.8 | M1 antag confirm 21 | mGluR4 antag inactive
CCCCC(c1nnnn1Cc1ccco1)N1CCN(c2nc3ccccc3s2)CC1 (configuration not stated)	M1 antagonist -3.3 (no result: mHtt clearance) | M1 antag confirm inactive | mGluR4 antag inactive
O=S(=O)(NCc1cccnc1)c1ccc(Cl)s1	none (no result: D1 allo mod, M1 agonist, SF1 activator, RORA act, M1 antagonist)
Cc1ccc(Nc2nc(N)nc(CN3CCN(Cc4ccc5c(c4)OCO5)CC3)n2)cc1	M1 antagonist -3.5 (no result: mHtt clearance) | M1 antag confirm inactive | mGluR4 antag inactive
Cc1cccc(-n2c(N)cc(=O)nc2SCC(=O)NC2CCCCC2)c1	none
CC(=O)c1ccc(OCC(O)CN2C(C)(C)CC(O)CC2(C)C)cc1 (configuration not stated)	M1 antagonist -3.1 | M1 antag confirm inactive | mGluR4 antag inactive
COCCn1c(Sc2nc(C)cs2)nc2c1c(=O)[nH]c(=O)n2C	M1 antagonist -4.1 (no result: D1 allo mod, mHtt clearance) | M1 antag confirm inactive | mGluR4 antag inactive
CC(C)Cn1c(SCC(=O)N2CCN(S(=O)(=O)c3ccccc3)CC2)nc2ccccc21	M1 antagonist -2.6 | M1 antag confirm 348 | mGluR4 antag inactive
CCCCn1c(SCn2nnc3ccccc3c2=O)nc2cc(C(=O)OC)ccc2c1=O	none (no result: mHtt clearance)
CSCCC(C(=O)Nc1ccc2c(c1)OCO2)N1C(=O)c2ccccc2C1=O (configuration not stated)	none
CCCn1c(SCC(=O)N2CCCC2)nc2c1c(=O)n(C)c(=O)n2C	none (no result: D1 allo mod)
CC1CCCCN1C(=O)/C(=C\c1ccccc1)c1ccccc1 (configuration not stated)	none (no result: D1 allo mod, M1 agonist, SF1 activator, RORA act, M1 antagonist)
Cc1sc2nc3c(C(=O)N4CCN(c5ncccn5)CC4)cccn3c(=O)c2c1C	none (no result: mHtt clearance)
CCOC(=O)N1CCN(C(=O)C2CCN(Cc3nc(-c4ccccc4C)oc3C)CC2)CC1	M1 antagonist -3 (no result: mHtt clearance) | M1 antag confirm inactive | mGluR4 antag inactive
COc1ccccc1NC(=O)CSc1nnc(CNC(=O)COc2ccc(Cl)cc2)o1	M1 antagonist -2.8 (no result: mHtt clearance) | M1 antag confirm inactive | mGluR4 antag inactive
COc1ccc(Cc2nnc(NC(=O)c3ccco3)s2)cc1OC	none
O=C(CCn1c(=O)oc2ccccc21)NCCCN1CCCC1=O	none (no result: mHtt clearance)
CCOC(=O)N1CCN(C(=O)C2CCCN(Cc3nc(-c4ccc(Cl)cc4)oc3C)C2)CC1 (configuration not stated)	M1 antagonist -3.8 | M1 antag confirm 343 | mGluR4 antag inactive
Cc1cccc(/N=C/c2c(O)n(-c3cc(Cl)ccc3N3CCOCC3)c(=O)c3ccccc23)n1	none (no result: mHtt clearance)
CC1(c2cccs2)CC(c2cccs2)=C(C#N)C(=O)N1 (configuration not stated)	none (no result: mHtt clearance)
N#CCCn1c(SCC(=O)N2CCN(S(=O)(=O)c3ccccc3)CC2)nc2ccccc21	M1 antagonist -10 | M1 antag confirm 199 | mGluR4 antag inactive
COc1ccccc1Nc1nc(N)nc(CN2CCC(Cc3ccccc3)CC2)n1	M1 antagonist -2.4 | M1 antag confirm 452 | mGluR4 antag inactive
COc1ccc(Nc2nc(N)nc(CN3CCC(Cc4ccccc4)CC3)n2)cc1	D1 allo mod -3, M1 antagonist -10 (no result: mHtt clearance) | M1 antag confirm 319 | mGluR4 antag inactive
Cc1ccc2cc(C#N)c(NCCNC(=O)C3CC3)nc2c1C	none
Cc1oc(-c2ccc(Cl)cc2)nc1CN1CCCC(C(=O)NCCCN2CCCC2=O)C1 (configuration not stated)	M1 antagonist -4 (no result: mHtt clearance) | M1 antag confirm inactive | mGluR4 antag inactive
